Laboratory results from PMC3176992 (Molecular psychiatry, 2010).
Changes are numbered by the printed parent chain. “Also recorded” adds a separate entry of the source. Peptide text beside a SMILES is read from it. * marks the point of attachment. Cbz = O=C(OCc1ccccc1)*

B1: DISC1 AS1: DISC1 containing the mutation VLR336–338AAA, expressed from plasmid (protein)
chain: MPGGGPQGAPAAAGGGGVSHRAGSRDCLPPAACFRRRRLARRPGYMRSSTGPGIGFLSPAVGTLFRFPGGVSGEESHHSESRARQCGLDSRGLLVRSPVSKSAAAPTVTSVRGTSAHFGIQLRGGTRLPDRLSWPCGPGSAGWQQEFAAMDSSETLDASWEAACSDGARRVRAAGSLPSAELSSNSCSPGCGPEVPPTPPGSHSAFTSSFSFIRLSLGSAGERGEAEGCPPSREAESHCQSPQEMGAKAASLDGPHEDPRCLSRPFSLLATRVSADLAQAARNSSRPERDMHSLPDMDPGSSSSLDPSLAGCGGDGSSGSGDAHSWDTLLRKWEPAAADCLLRNRRQMEVISLRLKLQKLQEDAVENDDYDKAETLQQRLEDLEQEKISLHFQLPSRQPALSSFLGHLAAQVQAALRRGATQQASGDDTHTPLRMEPRLLEPTAQDSLHVSITRRDWLLQEKQQLQKEIEALQARMFVLEAKDQQLRREIEEQEQQLQWQGCDLTPLVGQLSLGQLQEVSKALQDTLASAGQIPFHAEPPETIRSLQERIKSLNLSLKEITTKVCMSEKFCSTLRKKVNDIETQLPALLEAKMHAISGNHFWTAKDLTEEIRSLTSEREGLEGLLSKLLVLSSRNVKKLGSVKEDYNRLRREVEHQETAYETSVKENTMKYMETLKNKLCSCKCPLLGKVWEADLEACRLLIQSLQLQEARGSLSVEDERQMDDLEGAAPPIPPRLHSEDKRKTPLKVLEEWKTHLIPSLHCAGGEQKEESYILSAELGEKCEDIGKKLLYLEDQLHTAIHSHDEDLIQSLRRELQMVKETLQAMILQLQPAKEAGEREAAASCMTAGVHEAQA
modifications: left off: Myc, end not stated, kept
B2: DISC1 WT: wild-type human DISC1 expressed from plasmid (protein)
chain: B1 chain with A336V, A337L, A338R
modifications: left off: Myc, end not stated, kept
B3: DISC1 ΔTNIK: DISC1 with amino acids 329–350 deleted, expressed from plasmid (protein)
chain: MPGGGPQGAPAAAGGGGVSHRAGSRDCLPPAACFRRRRLARRPGYMRSSTGPGIGFLSPAVGTLFRFPGGVSGEESHHSESRARQCGLDSRGLLVRSPVSKSAAAPTVTSVRGTSAHFGIQLRGGTRLPDRLSWPCGPGSAGWQQEFAAMDSSETLDASWEAACSDGARRVRAAGSLPSAELSSNSCSPGCGPEVPPTPPGSHSAFTSSFSFIRLSLGSAGERGEAEGCPPSREAESHCQSPQEMGAKAASLDGPHEDPRCLSRPFSLLATRVSADLAQAARNSSRPERDMHSLPDMDPGSSSSLDPSLAGCGGDGSSGSGDAHSWDTISLRLKLQKLQEDAVENDDYDKAETLQQRLEDLEQEKISLHFQLPSRQPALSSFLGHLAAQVQAALRRGATQQASGDDTHTPLRMEPRLLEPTAQDSLHVSITRRDWLLQEKQQLQKEIEALQARMFVLEAKDQQLRREIEEQEQQLQWQGCDLTPLVGQLSLGQLQEVSKALQDTLASAGQIPFHAEPPETIRSLQERIKSLNLSLKEITTKVCMSEKFCSTLRKKVNDIETQLPALLEAKMHAISGNHFWTAKDLTEEIRSLTSEREGLEGLLSKLLVLSSRNVKKLGSVKEDYNRLRREVEHQETAYETSVKENTMKYMETLKNKLCSCKCPLLGKVWEADLEACRLLIQSLQLQEARGSLSVEDERQMDDLEGAAPPIPPRLHSEDKRKTPLKVLEEWKTHLIPSLHCAGGEQKEESYILSAELGEKCEDIGKKLLYLEDQLHTAIHSHDEDLIQSLRRELQMVKETLQAMILQLQPAKEAGEREAAASCMTAGVHEAQA
modifications: left off: Myc, end not stated, kept

Columns and labels:
GluR1 = GluR1 level in primary hippocampal neurons; type: cell-based, rat; details: 10 µM MG132 or 25 µg/ml leupeptin for 7 h, then 10 µM peptide 40 min; N=4
PSD-95 = PSD-95 level in primary hippocampal neurons; type: cell-based, rat; details: 10 µM MG132 or 25 µg/ml leupeptin for 7 h, then 10 µM peptide 40 min; N=4
TNIK = TNIK level and phosphorylation in primary hippocampal neurons; type: cell-based, rat; details: 10 µM MG132 or 25 µg/ml leupeptin for 7 h, then 10 µM peptide 40 min; N=4
HA-TNIK = assay: Co-immunoprecipitation of DISC1 with TNIK from HEK293 cells; type: binding, human; details: HA-TNIK and Myc-DISC1 construct coexpressed in HEK293 cells
Summary of the method: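 HEK293 cells in DMEM with 10% heat-inactivated FBS, seeded at 40–80% density and transfected 24 h later (Lipofectamine 2000). Lysed in co-IP buffer (50 mM Tris-Cl pH 7.5, 150 mM NaCl, 1 mM EDTA, 1% Triton X-100) with protease/phosphatase inhibitors, 30 min at 4 °C, then cleared at 12000 g. Protein G beads loaded with 1–3 µg antibody for 1 h, incubated with lysate 2 h to overnight at 4 °C, washed, and run on 4–12% Bis-Tris gels for western blot.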

TNIK in NIH3T3 cells = assay: TNIK-induced cell rounding assay; type: cell-based; details: for inhibition of TNIK-induced cell rounding: NIH3T3 cells co-transfected with HA-TNIK WT and DISC1 construct
Summary of the method: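 NIH3T3 cells in DMEM with 10% heat-inactivated FBS, seeded at 40–80% density and co-transfected 24 h later (Lipofectamine 2000) with HA-tagged TNIK and Myc-tagged DISC1 constructs. Immunofluorescence staining with anti-HA/anti-Myc antibodies. Rounding was scored as cell length-to-breadth ratio measured from TNIK (HA) staining.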

Molecule	DISCpep-WT-tat-induced loss of GluR1, with inhibitor pretreatment (GluR1)	DISCpep-WT-tat-induced loss of PSD-95, with inhibitor pretreatment (PSD-95)	dephosphorylation of TNIK at S769, with inhibitor pretreatment (TNIK)	inhibition of TNIK-induced cell rounding (TNIK in NIH3T3 cells)	also measured
CC(C)C[C@@H](C=O)NC(=O)[C@H](CC(C)C)NC(=O)[C@H](CC(C)C)NC(=O)OCc1ccccc1 [MG132] (Cbz-Leu-Leu-Leu-aldehyde)	a reciprocal effect observed for GluR1; also recorded: GluR1 degradation still occurred	blocked by MG132; also recorded: rescued	neither affected by MG132 or leupeptin	–	dephosphorylation of TNIK at S764, with inhibitor pretreatment (TNIK): not affected by MG132
CC(=O)N[C@@H](CC(C)C)C(=O)N[C@@H](CC(C)C)C(=O)N[C@H](C=O)CCCNC(=N)N [leupeptin]	a reciprocal effect observed for GluR1; also recorded: rescued	not leupeptin	neither affected by MG132 or leupeptin	–	–
B1	–	–	–	could not inhibit TNIK in cell-based assays	interaction with TNIK (co-IP) (HA-TNIK; listed as Myc-DISC1 AS1): only showed a weak interaction with TNIK
B2	–	–	–	unable to induce cell rounding; also recorded: inhibits TNIK-induced cell rounding	interaction with TNIK (co-IP) (HA-TNIK): co-immunoprecipitates with HA-TNIK; length-to-breadth ratio of cells (TNIK in NIH3T3 cells; NIH3T3 cells, co-expressed with TNIK, versus empty vector, N>30): significantly increased the average length-to-breadth ratio of a cell
B3	–	–	–	–	interaction with TNIK (co-IP) (HA-TNIK; listed as Myc-DISC1 ΔTNIK): abolition of interaction with TNIK
